# Measurements gathered from unrelated publications.
# Protocols differ between the studies behind these lines.
# EGFR del747-750/T751S: Epidermal growth factor receptor (EGFR, Homo sapiens, UniProt P00533, del747-750/T751S)
# EGFR L858R/T790M: Epidermal growth factor receptor (EGFR, Homo sapiens, UniProt P00533, L858R/T790M)
# EGFR L861Q: Epidermal growth factor receptor (EGFR, Homo sapiens, UniProt P00533, L861Q)
# EGFR T790M: Epidermal growth factor receptor (EGFR, Homo sapiens, UniProt P00533, T790M)
# EGFR L858R: Epidermal growth factor receptor (EGFR, Homo sapiens, UniProt P00533, L858R)
# EGFR G719S: Epidermal growth factor receptor (EGFR, Homo sapiens, UniProt P00533, G719S)
# EGFR del747-752/P753S: Epidermal growth factor receptor (EGFR, Homo sapiens, UniProt P00533, del747-752/P753S)
# EGFR G719C: Epidermal growth factor receptor (EGFR, Homo sapiens, UniProt P00533, G719C)
# EGFR del752-759: Epidermal growth factor receptor (EGFR, Homo sapiens, UniProt P00533, del752-759)
# EGFR: Epidermal growth factor receptor (EGFR, Homo sapiens, UniProt P00533)
SMILES,target,test,setting,remaining binding
O=C1NC(c2ccccn2)Sc2ccccc21 (centres unmarked),EGFR del747-750/T751S,"cell-free assay, competition with immobilised ligand",1 µM,68%
c1cnn2ncc(-c3ccnc(N4CCC45COC5)n3)c2c1,EGFR L858R/T790M,binding,1 µM,65%
COc1cnc(Nc2cccc(S(N)(=O)=O)c2)nc1N1CCN(c2ccccc2)CC1,EGFR L861Q,"binding, competition with immobilised ligand",1 µM,100%
CN1CCN(c2ccc(Nc3nccc(-c4ccccc4)n3)cc2C(F)(F)F)CC1,EGFR T790M,binding,10 µM,77%
C[C@@H](c1cccc(C#N)c1)n1cc(Cl)cc(C(N)=O)c1=N,EGFR L858R,"cell-free assay, competition with immobilised ligand",1 µM,100%
O=C(Nc1c[nH]nc1C(=O)NC1CCNCC1)c1cc(F)cc(F)c1,EGFR G719S,"binding, competition with immobilised ligand",1 µM,100%
Cc1noc([C@H]2C[C@@H](c3ccc(C(F)(F)F)cc3)CN(C(=O)N3CCS(=O)(=O)C3)C2)n1,EGFR del747-752/P753S,"cell-free assay, competition with immobilised ligand",1 µM,78%
O=C(c1ccc(Nc2ncc(Cl)c(-c3cc4ccccc4s3)n2)cc1)N1CCC(N2CCCC2)CC1,EGFR T790M,"binding, competition with immobilised ligand",1 µM,58%
CN1CCN(c2ccc(Nc3nccc(-c4cccc([N+](=O)[O-])c4)n3)cc2C(F)(F)F)CC1,EGFR G719S,binding,10 µM,98%
CCOC(=O)c1cc2cc(-c3cc(C(=O)NCc4ccc(C(=O)O)cc4)nn3C)ccc2[nH]1,EGFR G719C,"cell-free assay, competition with immobilised ligand",0.1 µM,100%
N[C@H]1CCN(c2nccc(-c3cnn4ncccc34)n2)C1,EGFR L858R/T790M,binding,1 µM,89%
CCOCCn1cc(C(=O)Nc2ccc(-n3nc(-c4cccnc4)cc3C(F)(F)F)cn2)ccc1=O,EGFR del747-750/T751S,"cell-free assay, competition with immobilised ligand",1 µM,100%
COc1ncc2cc3ccccc3nc2c1C#N,EGFR L861Q,"cell-free assay, competition with immobilised ligand",5 µM,100%
O=C(NCCCN1CCOCC1)c1ccc(Nc2nccc(-c3cc4ccccc4s3)n2)cc1,"Epidermal growth factor receptor (EGFR, Homo sapiens, UniProt P00533, del746-750)","binding, competition with immobilised ligand",1 µM,100%
CNC(=O)[C@@H]1CC[C@@H](n2c(-c3ccc4cnccc4c3)nc3ccc(C(=O)NCc4cccc(C(N)=O)c4)cc32)C1,EGFR L861Q,"binding, competition with immobilised ligand",1 µM,100%
O=C(c1ccc(Nc2ncc(Cl)c(-c3ccc(Cl)s3)n2)cc1)N1CCC(N2CCCC2)CC1,EGFR G719C,"binding, competition with immobilised ligand",1 µM,100%
CN(CCCC(F)(F)F)c1nccc(-c2cnn3ncccc23)n1,EGFR L858R,binding,1 µM,85%
CNCc1ccccc1-c1csc([C@@H](C)Nc2nc(C)nc3cc(OC)c(OC)cc23)c1,EGFR del752-759,"cell-free assay, competition with immobilised ligand",1 µM,63%
CN(C)c1ncc(F)c(-c2cnn3ncccc23)n1,EGFR del752-759,binding,1 µM,100%
O=C(NCCCN1CCOCC1)c1ccc(Nc2ncc(Cl)c(-c3ccc(Cl)s3)n2)cc1,EGFR del747-750/T751S,"binding, competition with immobilised ligand",1 µM,100%
O=C(NCC1CCOCC1)c1n[nH]cc1NC(=O)c1c(F)cccc1F,EGFR del747-752/P753S,"binding, competition with immobilised ligand",1 µM,100%
Cc1cnc(Nc2ccc(C(=O)N3CCC(N4CCCC4)CC3)cc2)nc1-c1cc2ccccc2s1,EGFR del747-750/T751S,"binding, competition with immobilised ligand",1 µM,97%
COc1cnc(Nc2cccc(S(N)(=O)=O)c2)nc1N1CCN(c2ccccc2)C(=O)C1,EGFR L861Q,"binding, competition with immobilised ligand",1 µM,100%
COc1ccnn2ncc(-c3ccnc(N(C)C)n3)c12,EGFR,binding,1 µM,79%
CCN1CCN(Cc2ccc(C(=O)Nc3ccc(C)c(Oc4ccc5c(c4)CC(=O)N5)c3)cc2C(F)(F)F)CC1,EGFR T790M,"binding, competition with immobilised ligand",1 µM,83%
Cc1nc(N2CC[C@@H](O)C2)ncc1-c1cc(C(F)(F)F)cc2[nH]ncc12,EGFR del752-759,"cell-free assay, competition with immobilised ligand",1 µM,99%
CN(C)c1nccc(-c2cnn3ncccc23)n1,EGFR,binding,1 µM,100%
Nc1ncc2c(n1)-c1c([nH]c3ccc(C#CC4CC4)cc13)CCCC2,EGFR T790M,"binding, competition with immobilised ligand",1 µM,86%
O=C(NC[C@@H]1[C@H]2CN(C(=O)OCc3cc(C(F)(F)F)cc(C(F)(F)F)c3)C[C@@H]12)c1ccc2[nH]nnc2c1,EGFR L858R,"cell-free assay, competition with immobilised ligand",1 µM,100%
C[C@@H]1CCN(c2nccc(-c3cnn4ncccc34)n2)C1,EGFR G719S,binding,1 µM,74%
O=C(c1ccc(Nc2nccc(-c3cc4ccccc4s3)n2)cc1)N1CCC(N2CCCC2)CC1,EGFR del747-752/P753S,"binding, competition with immobilised ligand",1 µM,90%
c1cncc(-c2cccc(Nc3nccc(NC4CCCCC4)n3)c2)c1,EGFR G719S,"binding, competition with immobilised ligand",10 µM,68%
